Results reported in ChEMBL document CHEMBL1275561, “In vitro activities of doripenem, a new broad-spectrum carbapenem, against recently collected clinical anaerobic isolates, with emphasis on the Bacteroides fragilis group” (2008).
Values after ≈ are worked out from the molar mass of the structure shown.

Key:
Assay type in all cases: functional
[1] = test system: Clostridioides difficile; test: Antimicrobial activity against Clostridium difficile by agar dilution method
[2] = test system: Peptoniphilus asaccharolyticus; test: Antimicrobial activity against Peptoniphilus asaccharolyticus assessed as resistant isolates by agar dilution method; conditions: pooled result: one value given for 4 cell lines, strains, targets or settings
In short: (§1)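 Agar dilution following CLSI on brucella agar with 5% lysed defibrinated sheep blood and 1 μg/ml vitamin K1, plates made on test day. Log-phase cells at 0.5 McFarland, about 10^5 CFU/spot by Steers replicator, 48 h anaerobic at 37°C. MIC read as the lowest concentration causing a marked growth change versus control. Resistance counted by CLSI anaerobe breakpoints. Eubacterium lentum ATCC 43055 served as control.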

[3] = test system: Parabacteroides merdae; test: Antimicrobial activity against Bacteroides merdae by agar dilution method
In short: (§2)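 CLSI agar dilution on enriched brucella agar (5% lysed defibrinated sheep blood, 1 μg/ml vitamin K1), with drug plates made on the test day. Log-phase cells were adjusted to 0.5 McFarland, and about 10^5 CFU/spot was delivered by Steers replicator. Plates were incubated anaerobically at 37°C for 48 h. MIC was the lowest concentration giving a marked growth change versus the control plate. Controls were B. fragilis ATCC 25285 and B. thetaiotaomicron ATCC 29741.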

[4] = test system: Clostridium paraputrificum; test: Antimicrobial activity against Clostridium paraputrificum by agar dilution method
[5] = test system: Bacteroides fragilis; test: Antimicrobial activity against Bacteroides fragilis assessed as resistant isolates by agar dilution method
In short: (§3)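 CLSI agar dilution on enriched brucella agar (5% lysed defibrinated sheep blood, 1 μg/ml vitamin K1), plates made on test day. Log-phase inocula adjusted to 0.5 McFarland; about 10^5 CFU/spot by Steers replicator. Incubated anaerobically at 37°C for 48 h. MIC was the lowest concentration giving a marked change in growth versus the drug-free control plate. Resistance rates used CLSI anaerobe breakpoints. Controls were B. fragilis ATCC 25285 and B. thetaiotaomicron ATCC 29741.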

[6] = test system: Propionibacterium; test: Antimicrobial activity against Propionibacterium sp. by agar dilution method
In short: (§4)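 Log-phase isolates were adjusted to 0.5 McFarland, and about 10^5 CFU/spot was delivered by Steers replicator. Plates were incubated anaerobically at 37°C for 48 h. MIC was the lowest concentration giving a marked growth change versus the control plate. Eubacterium lentum ATCC 43055 was the QC strain, with repeats when out of range.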

[7] = test system: Phocaeicola vulgatus; test: Antimicrobial activity against Bacteroides vulgatus by agar dilution method; in short: as §2
[8] = test system: Clostridium subterminale; test: Antimicrobial activity against Clostridium subterminale by agar dilution method
[9] = test system: Cutibacterium acnes; test: Antimicrobial activity against Propionibacterium acnes by agar dilution method; in short: as §4
[10] = test system: Bacteroides caccae; test: Antimicrobial activity against Bacteroides caccae by agar dilution method; in short: as §2
[11] = test system: Bacteroides ovatus; test: Antimicrobial activity against Bacteroides ovatus by agar dilution method; in short: as §2
[12] = test system: Finegoldia magna; test: Antimicrobial activity against Finegoldia magna assessed as resistant isolates by agar dilution method; in short: as §1
[13] = test system: Bacteroides uniformis; test: Antimicrobial activity against Bacteroides uniformis assessed as resistant isolates by agar dilution method; in short: as §3
[14] = test system: Clostridium tertium; test: Antimicrobial activity against Clostridium tertium by agar dilution method
[15] = test system: Bacteroides thetaiotaomicron; test: Antimicrobial activity against Bacteroides thetaiotaomicron by agar dilution method; in short: as §2
[16] = test system: Bacteroides nordii; test: Antimicrobial activity against Bacteroides nordii assessed as resistant isolates by agar dilution method; in short: as §3
[17] = test system: Peptostreptococcus sp.; test: Antimicrobial activity against Peptostreptococcus sp. by agar dilution method; in short: as §4
[18] = test system: [Clostridium] innocuum; test: Antimicrobial activity against Clostridium innocuum assessed as resistant isolates by agar dilution method; conditions: pooled result: one value given for 4 cell lines, strains, targets or settings
[19] = test system: Bacteroides eggerthii; test: Antimicrobial activity against Bacteroides eggerthii assessed as resistant isolates by agar dilution method; in short: as §3
[20] = test system: Bacteroides eggerthii; test: Antimicrobial activity against Bacteroides eggerthii by agar dilution method; in short: as §2
[21] = test system: Parvimonas micra; test: Antimicrobial activity against Micromonas micros by agar dilution method
In short: (§5)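 Gram-positive anaerobes were tested by CLSI agar dilution on brucella agar enriched with 5% lysed defibrinated sheep blood and 1 μg/ml vitamin K1. Inoculum was log-phase growth at 0.5 McFarland, about 10^5 CFU/spot by replicator. Incubation was anaerobic, 37°C, 48 h. MIC was the lowest concentration with a marked growth change versus the drug-free plate. Eubacterium lentum ATCC 43055 was the control, and tests were repeated if it fell outside the CLSI range.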

[22] = test system: [Clostridium] innocuum; test: Antimicrobial activity against Clostridium innocuum by agar dilution method
[23] = test system: Finegoldia magna; test: Antimicrobial activity against Finegoldia magna by agar dilution method; in short: as §5
[24] = test system: Clostridium perfringens; test: Antimicrobial activity against Clostridium perfringens by agar dilution method
[25] = test system: Propionibacterium; test: Antimicrobial activity against Propionibacterium sp. assessed as resistant isolates by agar dilution method; in short: as §1
[26] = test system: Anaerococcus prevotii; test: Antimicrobial activity against Anaerococcus prevotii by agar dilution method; in short: as §5
[27] = test system: Parabacteroides distasonis; test: Antimicrobial activity against Bacteroides distasonis assessed as resistant isolates by agar dilution method; in short: as §3
[28] = test system: Cutibacterium acnes; test: Antimicrobial activity against Propionibacterium acnes assessed as resistant isolates by agar dilution method; in short: as §1
[29] = test system: Bacteroides caccae; test: Antimicrobial activity against Bacteroides caccae assessed as resistant isolates by agar dilution method; in short: as §3
[30] = test system: Peptoniphilus asaccharolyticus; test: Antimicrobial activity against Peptoniphilus asaccharolyticus by agar dilution method; in short: as §5
[31] = test system: Parabacteroides distasonis; test: Antimicrobial activity against Bacteroides distasonis by agar dilution method; in short: as §2
[32] = test system: Phocaeicola vulgatus; test: Antimicrobial activity against Bacteroides vulgatus assessed as resistant isolates by agar dilution method; in short: as §3
[33] = test system: Bacteroides fragilis; test: Antimicrobial activity against Bacteroides fragilis by agar dilution method; in short: as §2
[34] = test system: Bacteroides thetaiotaomicron; test: Antimicrobial activity against Bacteroides thetaiotaomicron assessed as resistant isolates by agar dilution method; in short: as §3
[35] = test system: Bacteroides uniformis; test: Antimicrobial activity against Bacteroides uniformis by agar dilution method; in short: as §2
[36] = test system: Parabacteroides merdae; test: Antimicrobial activity against Bacteroides merdae assessed as resistant isolates by agar dilution method; in short: as §3
[37] = test system: Bacteroides nordii; test: Antimicrobial activity against Bacteroides nordii by agar dilution method; in short: as §2
[38] = test system: Bacteroides ovatus; test: Antimicrobial activity against Bacteroides ovatus assessed as resistant isolates by agar dilution method; in short: as §3

With `CCC[C@@H]1C[C@@H](C(=O)N[C@@H]([C@H]2O[C@H](SC)[C@H](O)[C@@H](O)[C@H]2O)[C@H](C)Cl)N(C)C1` [CLINDAMYCIN] the MIC [1] was 1 µg/mL (≈ 2.35 µM), the Activity [2] was 12.2% and the MIC50 [3] was 1 µg/mL (≈ 2.35 µM). The MIC90 [3] was 8 µg/mL (≈ 18.8 µM), the MIC50 [4] was 2 µg/mL (≈ 4.71 µM) and the MIC90 [4] was 32 µg/mL (≈ 75.3 µM). The Activity [5] was 29.3%, the MIC [6] was 0.25 µg/mL (≈ 0.588 µM) and the MIC50 [6] was 0.25 µg/mL (≈ 0.588 µM). For the same compound, the MIC90 [6] was 2 µg/mL (≈ 4.71 µM), the MIC [7] was 0.5 µg/mL (≈ 1.18 µM) and the MIC50 [7] was 0.5 µg/mL (≈ 1.18 µM). It also gave an MIC90 [7] of 128 µg/mL (≈ 301 µM), an MIC50 [8] of 2 µg/mL (≈ 4.71 µM) and an MIC90 [8] of 32 µg/mL (≈ 75.3 µM). It also gave an MIC [9] of 0.25 µg/mL (≈ 0.588 µM), an MIC50 [9] of 0.25 µg/mL (≈ 0.588 µM) and an MIC90 [9] of 0.5 µg/mL (≈ 1.18 µM). For the same compound, the MIC50 [10] was 1 µg/mL (≈ 2.35 µM), the MIC90 [10] was 128 µg/mL (≈ 301 µM) and the MIC50 [11] was 2 µg/mL (≈ 4.71 µM). For the same compound, the MIC90 [11] was 128 µg/mL (≈ 301 µM), the Activity [12] was 20% and the Activity [13] was 3.8%. It also gave an MIC50 [14] of 2 µg/mL (≈ 4.71 µM), an MIC90 [14] of 32 µg/mL (≈ 75.3 µM) and an MIC50 [15] of 2 µg/mL (≈ 4.71 µM). It also gave an MIC90 [15] of 128 µg/mL (≈ 301 µM), an Activity [16] of 20% and an MIC50 [17] of 0.25 µg/mL (≈ 0.588 µM). The MIC90 [17] was 32 µg/mL (≈ 75.3 µM), the Activity [18] was 22.2% and the Activity [19] was 20%. For the same compound, the MIC50 [20] was 1 µg/mL (≈ 2.35 µM), the MIC90 [20] was 8 µg/mL (≈ 18.8 µM) and the MIC50 [21] was 0.25 µg/mL (≈ 0.588 µM). For the same compound, the MIC90 [21] was 32 µg/mL (≈ 75.3 µM), the MIC50 [22] was 2 µg/mL (≈ 4.71 µM) and the MIC90 [22] was 32 µg/mL (≈ 75.3 µM). For the same compound, the MIC50 [23] was 0.5 µg/mL (≈ 1.18 µM), the MIC90 [23] was 32 µg/mL (≈ 75.3 µM) and the MIC50 [24] was 0.25 µg/mL (≈ 0.588 µM). It also gave an MIC90 [24] of 2 µg/mL (≈ 4.71 µM), an Activity [25] of 7.7% and an MIC50 [26] of 0.25 µg/mL (≈ 0.588 µM). The MIC90 [26] was 32 µg/mL (≈ 75.3 µM), the Activity [27] was 13.3% and the Activity [28] was 5.6%. It also gave an Activity [29] of 31.3%, an MIC50 [30] of 0.25 µg/mL (≈ 0.588 µM) and an MIC90 [30] of 32 µg/mL (≈ 75.3 µM). The MIC50 [31] was 1 µg/mL (≈ 2.35 µM), the MIC90 [31] was 128 µg/mL (≈ 301 µM) and the Activity [32] was 32.3%. The MIC [33] was 0.5 µg/mL (≈ 1.18 µM), the MIC50 [33] was 0.5 µg/mL (≈ 1.18 µM) and the MIC90 [33] was 128 µg/mL (≈ 301 µM). For the same compound, the Activity [34] was 34.6%, the MIC50 [35] was 2 µg/mL (≈ 4.71 µM) and the MIC90 [35] was 128 µg/mL (≈ 301 µM). It also gave an Activity [36] of 20%, an MIC50 [37] of 1 µg/mL (≈ 2.35 µM) and an MIC90 [37] of 8 µg/mL (≈ 18.8 µM). The Activity [38] was 42.9%.
